Compound activity from PubChem.
NadD inh = NadD (S. aureus) enzyme inhibition; inhibition, % at 20 µM; 0.78% of 360,000 active; purified NadD enzyme, colorimetric absorbance read-out; in the data active = inhibition above about 26%
PP1 counter = counter-screen for PP5 inhibitors: inhibitors of human PP1-alpha. P62136. purified PP1alpha, OMFP fluorescence. inhibition, % at 6.7 µM. 0.9% of 320,000 active. AID 2235;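 active = inhibition above the mean inhibition of all tested compounds plus 3 SD, computed separately for each screening campaign, cut at about 15% in these data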
Target sequence (P62136 whole entry, looked up): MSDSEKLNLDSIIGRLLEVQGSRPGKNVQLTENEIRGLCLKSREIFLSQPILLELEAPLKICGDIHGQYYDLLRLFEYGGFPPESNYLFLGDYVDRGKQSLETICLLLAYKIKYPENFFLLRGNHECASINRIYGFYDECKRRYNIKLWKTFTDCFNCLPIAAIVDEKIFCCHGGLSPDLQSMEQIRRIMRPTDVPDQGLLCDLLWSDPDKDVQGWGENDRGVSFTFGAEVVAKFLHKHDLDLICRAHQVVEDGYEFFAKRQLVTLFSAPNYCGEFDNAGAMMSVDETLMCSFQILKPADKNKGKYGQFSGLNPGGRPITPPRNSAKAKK
Myeloid diff 2 = compounds promoting myeloid differentiation; 1% of 360,000 active; ER-HoxA9 myeloid progenitors, lysozyme-GFP differentiation, flow cytometry; calls only at 10 µM;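 active = normalized GFP-positive differentiation at or above the plate's own cutoff, the solvent-only control mean plus 3 SD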;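 also: cells exposed to compound for four days before flow analysis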
core dimer inh = blocks dimerization of HCV core protein. AID 1899. inhibition, % at 5 µM. TR-FRET GST/Flag-core106 dimerization, 1536-well. 0.33% of 300,000 active;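 active = inhibition above the mean of all tested compounds plus 3 SD, set per screening campaign, cut at about 45% in these data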
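System: GST/Flag-tagged HCV core106 proteins. Incubation: compound-protein-antibody incubation 4 h at 22.5 °C. Technique: HTRF with 340 nm excitation, 617/671 nm emission. Medium: KF-containing HEPES buffer, pH 7.45, DTT, CHAPS, BSA. Read-out: inhibition (%) from 671 over 617 nm ratio. Also added: Eu(K)-anti-GST 90 ng/mL plus XL665-anti-Flag 1 µg/mL.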
PP5 primary = inhibitors of human protein phosphatase 5 (PP5); P53041; purified PP5c, OMFP substrate fluorescence; inhibition, % at 6.7 µM; 0.18% of 320,000 active;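 active = inhibition above the campaign's mean inhibition across all tested compounds plus 3 SD, cut at about 9.5% in these data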;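 also: 0% = DMSO only and 100% = 100 µM cantharidin control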
CTSL1 counter = blocks F. hepatica cathepsin L1 in PFM18AAP counter-screen | recombinant F. hepatica cathepsin L1, Z-Leu-Arg-MCA fluorescence | inhibition, % at 5.96 µM | 0.49% of 300,000 active | AID 1906;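 active = inhibition above the mean of all tested compounds plus 3 SD, set per screening campaign, cut at about 17% in these data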;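 also: 0% = plate median of test compound wells and 100% = 1 µM Z-Phe-Ala-diazomethylketone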
Myeloid diff = myeloid differentiation induction; shares compounds with Myeloid diff 2; ER-HoxA9 myeloid progenitors, GFP/Mac1 double-positive flow; calls only; 2% of 2,300 active;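 active = share of green or green-and-red cells above 9 and 9% in run 1 or 4 and 3% in run 2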
GFP autofluor = counter-screen for myeloid differentiation promoters: compound fluorescence; shares compounds with Myeloid diff 2; ER-HoxA9 myeloid progenitors, no estrogen, GFP autofluorescence flow cytometry; vehicle wells 0%, positive control 100%; fluorescence response, % (test concentration not listed); 7.4% of 2,300 active; AID 651707;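 active = over 5% cells positive for green fluorescent reporter, or over 2% positive for both it and APC stain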;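 also: range taken on the double positive population between DMSO and positive control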
* = called active by the depositor; i = inactive; nt = no result given; + = active, no number. A selection: hits, their analogues and other compounds. The true share with any hit is near 3.1%.

SMILES | NadD inh | PP1 counter | Myeloid diff 2 | core dimer inh | PP5 primary | CTSL1 counter | Myeloid diff | GFP autofluor
COc1cc(-c2c(CCO)sc3ccccc23)cc(OC)c1OC | -2 | nt | + | nt | nt | nt | i | 2
O=C(O)c1cc(S(=O)(=O)NC(CO)C(O)c2ccc([N+](=O)[O-])cc2)ccc1Br (stereo not drawn) | 6 | -2 | i | -14 | 2 | 1 | nt | nt
O/C=c1\ccc2cccc3nc(C(F)(F)F)nc1c23 | 33* | 8 | i | 19 | -1 | 13 | i | 0
COc1ccc(-c2ccc(C#N)c(SCC(=O)OCc3ccccc3)n2)cc1OC | -9 | -3 | i | -2 | 4 | 1 | nt | nt
CC12CCC(C(S(=O)(=O)Nc3ccccc3)C1=O)C2(C)C (stereo not drawn) | -1 | nt | i | nt | nt | nt | nt | nt
CSc1ccc(CCNC(=O)Cn2ncc3c([nH]c4ccccc43)c2=O)cc1 | 4 | -4 | i | -6 | -8 | 12 | nt | nt
Cc1cccc(C)c1NC(=O)c1csc([C@@H]2O[C@H](CO)[C@H](O)[C@H](O)[C@H]2O)n1 | -7 | nt | i | nt | nt | nt | nt | nt
Oc1cc(Nc2ccncc2)cc2cccnc12 | -2 | nt | i | nt | nt | nt | nt | nt
COC(=O)C(Cc1ccccc1)NC(=O)CCNC(=O)c1ccco1 (stereo not drawn) | 5 | 2 | i | -7 | -5 | 0 | nt | nt
Oc1ccccc1N=Cc1sc2ccccc2c1Cl | -8 | -1 | + | 3 | 0 | -2 | i | 0
CC(=O)c1cnc(N(C)C)s1 | -1 | -2 | i | -10 | -2 | 3 | nt | nt
Cc1nn(Cc2ccc([N+](=O)[O-])cc2)c(=O)n1-c1ccc(Cl)cc1 | 0 | 7 | + | -2 | 0 | -3 | i | 0
Cc1cccc(C(=O)NC(=S)Nc2ccc(Cc3ccncc3)cc2)c1 | 8 | 4 | i | 15 | 4 | -10 | nt | nt
COc1ccc(C(=O)N/C(=C\c2cn(S(=O)(=O)N(C)C)c3ccccc23)C(=O)NCCCN2CCOCC2)cc1 | -9 | 1 | i | -4 | -2 | 0 | nt | nt
COc1ccc(C)cc1-n1nnnc1SCC(=O)NC1CC1 | 2 | -2 | i | nt | 1 | nt | nt | nt
CCN1CCN(CC(=O)Nc2ccc(S(=O)(=O)N3C(C)CCCC3C)cc2)CC1 (stereo not drawn) | 2 | -6 | i | -13 | -2 | -2 | i | 0
Cc1ccc(Cn2c(CCNc3nc(-c4ccc(C)cc4)cs3)nc3cc(C(=O)NCCCO)ccc32)cc1 | -1 | 7 | i | -5 | 3 | 4 | nt | nt
O=[N+]([O-])c1ccc(/C=[N+](\[O-])[C@@H]2CCCC[C@@H]2/[N+]([O-])=C/c2ccc([N+](=O)[O-])o2)o1 | -4 | 1 | + | -5 | 1 | 3 | i | 0
Cc1nc2ccc(S(=O)(=O)NCC(=O)N3CCC(C)CC3)cc2s1 | 10 | -4 | i | 0 | -2 | 0 | i | 0
CCC1(c2ccc(F)cc2)NC(=O)N(CC(=O)N2CCN(S(=O)(=O)c3ccc(C)cc3C)CC2)C1=O (stereo not drawn) | 1 | nt | + | nt | nt | nt | i | 3
COc1ccc(NC(=O)c2cc(C)nc3ccccc23)cc1S(=O)(=O)N1CCOCC1 | -2 | nt | i | nt | nt | nt | nt | nt
O=C(Nc1ccccc1)C(Cc1ccccc1)NC(=O)C12CC3CC(CC(C3)C1)C2 (stereo not drawn) | 0 | 1 | + | -1 | -2 | -3 | i | 0
COc1cc(OC)cc(C(=O)NNC(=O)c2ccccn2)c1 | 1 | -5 | + | -7 | 2 | -2 | i | 0
Cc1ccc(C(=O)/C=C\C(=O)c2ccc(C)cc2)cc1 | -2 | 0 | i | -6 | -1 | -3 | nt | nt
Oc1[nH]c2ccccc2c1/C=N/c1nccs1 | 6 | -1 | i | -7 | 3 | 0 | i | 2
